This passage reports LD50, IC50 and selectivity ratio results from ChEMBL document CHEMBL4393692, “Thiazolidinone/thiazole based hybrids - New class of antitrypanosomal agents” (Eur J Med Chem, 2019).

Data set [1] can be described thus: Acute toxicity in ip dosed mouse by Litchfield-Wilcoxon method. Format: organism-based. Conditions: in vivo. Summed up: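 White male mice of 23-25 g; compounds dissolved in 0.9% NaCl saline with 1-2 drops Tween-80, stock prepared immediately before use. Single intraperitoneal injection at increasing doses within 100–1000 mg/kg, 4 or 5 dose levels with 6 animals per dose. LD50 derived by the Litchfield-Wilcoxon method.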

For data set [2], the system named is Trypanosoma brucei gambiense. Put plainly: Antitrypanosomal activity against bloodstream form of Trypanosoma brucei gambiense Feo reduction in parasite growth after 72 hrs by resazurin dye based fluorescence assay. It is filed as functional, organism-based. Summed up: (§1)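 Bloodstream parasites cultured in HMI9 with 10% FCS at 37°C under 5% CO2. Log-phase cells harvested at 3000xg, plated at 10^5 cells/ml with dilutions from 10 down to 0.625 µg/ml (DMSO stocks) for 72 h. Resazurin added at 45 µM final, fluorescence read after a further 4 h. Inhibition vs DMSO control. IC50 from dose-response curve, mean ± SD of three independent experiments.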

Data set [3] is described as follows: Selectivity index, ratio of IC50 for human AB943 cells to IC50 of bloodstream form of Trypanosoma brucei gambiense Feo. It is filed as toxicity. Conditions: read-out: Ratio IC50. The gist of the method:
(§2)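 Human primary fibroblasts grown in RPMI with 25 mM HEPES pH 7.3 and 10% FCS, 37°C, 5% CO2. After trypsinisation, seeded at 5000 cells/well and incubated 24 h. Then washed and exposed to two-fold drug dilutions, final DMSO below 1%, for 5 days. Resazurin added, fluorescence read (ex 530/em 590 nm) after 4 h. Growth inhibition vs DMSO control. SI = IC50 fibroblast / IC50 T. b. gambiense.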

Data set [4] is described as follows: Cytotoxicity against human AB943 cells assessed as reduction in cell viability after 5 days resazurin dye based fluorescence assay. Conditions: 120 h. The gist of the method: as §2
The test system of data set [5] is Trypanosoma brucei brucei. The experiment in a line: Antitrypanosomal activity against bloodstream form of Trypanosoma brucei brucei 90-13 reduction in parasite growth after 72 hrs by resazurin dye based fluorescence assay. Format: functional, organism-based. As to conditions: 90-13, 72 h. Summed up:
as §1

`CCC1S/C(=N\N=C\c2c(-c3ccccc3)[nH]c3ccccc23)NC1=O` (centres undefined) returned an LD50 in data set [1] of 220 mg/kg. In addition, the results for the IC50 in data set [2], in data set [4] and in data set [5] were 0.11 µM, 24.8 µM and 0.03 µM, respectively. In addition, in data set [3], the selectivity ratio stood at 220.

`O=C1CS/C(=N\N=C\c2c(-c3ccc(Cl)cc3)[nH]c3ccccc23)N1`: the LD50 in data set [1] turned out to be 270 mg/kg. In addition, half-maximal inhibition in data set [2] (IC50) required 3.93 µM.

`CC1S/C(=N\N=C\c2c(-c3ccccc3)[nH]c3ccccc23)NC1=O` (centres undefined) yielded an LD50 in data set [1] of 220 mg/kg. Further, the figures for the IC50 in data set [2] and in data set [4] were 0.21 µM and 28.1 µM, respectively. The selectivity ratio in data set [3] is 130.

Consider `O=C(O)CC1S/C(=N\N=C\c2c(-c3ccc(Cl)cc3)[nH]c3ccccc23)NC1=O` (centres undefined), for which the LD50 in data set [1] is 290 mg/kg.

As for `O=C(CC1S/C(=N\N=C\c2c(-c3ccccc3)[nH]c3ccccc23)NC1=O)Nc1ccc(Br)cc1` (centres undefined), in data set [5], the IC50 amounted to 7.86 µM.

As to `N=C(N)c1ccc(OCCCCCOc2ccc(C(=N)N)cc2)cc1` [PENTAMIDINE], the IC50 is 0.0015 µM in data set [2], 23.2 µM in data set [4] and 0.0014 µM in data set [5].

Turning to `CC1S/C(=N\N=C\c2c(-c3ccc(Cl)cc3)[nH]c3ccccc23)NC1=O` (centres undefined), the LD50 in data set [1] was found to be 310 mg/kg. Besides, the IC50 in data set [2] was 2.22 µM; in data set [4] it was 5.22 µM. In data set [3], the selectivity ratio was determined as 2.

For `O=C(O)CCNC(=O)CC1S/C(=N\N=C\c2c(-c3ccccc3)[nH]c3ccccc23)NC1=O` (centres undefined), in data set [5], 34.8 µM corresponded to half-maximal inhibition (IC50).

`CCC1S/C(=N\N=C\c2c(-c3ccc(Cl)cc3)[nH]c3ccccc23)N(c2ccc(O)cc2)C1=O` (centres undefined) showed an LD50 in data set [1] of 330 mg/kg. Further, the IC50 was found to be 0.86 µM in data set [2] and 85.9 µM in data set [4]. Besides, in data set [3], the selectivity ratio amounted to 100.

In data set [1], `CC(=O)OCCC1S/C(=N\N=C\c2c(-c3ccccc3)[nH]c3ccccc23)NC1=O` (centres undefined) registered an LD50 of 200 mg/kg. In addition, the half-maximal inhibitory concentration (IC50) is 0.23 µM in data set [2], 20.9 µM in data set [4] and 0.06 µM in data set [5]. In data set [3], the selectivity ratio was 95.

In turn, `O=C(CC1S/C(=N\N=C\c2c(-c3ccccc3)[nH]c3ccccc23)NC1=O)Nc1ccc(Cl)cc1` (centres undefined) yielded an IC50 in data set [5] of 9.16 µM.

`O=C(O)CC1S/C(=N\N=C\c2c(-c3ccccc3)[nH]c3ccccc23)NC1=O` (centres undefined): in data set [1], the LD50 came to 240 mg/kg.

In data set [5], `O=C(CC1S/C(=N\N=C\c2c(-c3ccccc3)[nH]c3ccccc23)NC1=O)c1ccc2c(c1)CCCC2` (centres undefined) returned an IC50 of 13.1 µM.

Turning to `CC1CS(=O)(=O)CCN1/N=C/c1ccc([N+](=O)[O-])o1` (centres undefined) [NIFURTIMOX], the IC50 in data set [2] is 4.64 µM; in data set [4], 65.1 µM; in data set [5], 2.39 µM. Moreover, in data set [3], the selectivity ratio amounted to 14.

As for `O=C(CC1S/C(=N\N=C\c2c(-c3ccccc3)[nH]c3ccccc23)NC1=O)c1ccccc1` (centres undefined), the figures for the IC50 in data set [2] and in data set [5] were 2.82 µM and 7.73 µM, respectively.
